ChEMBL document CHEMBL1152210, “Synthesis and biological evaluation of alkoxycoumarins as novel nematicidal constituents” (Bioorg Med Chem Lett, 2008)
Calls of active or inactive are those of the source. The rule behind the calls is not given here.

Columns and labels:
Artemia salina = test: Toxicity in Artemia salina after 24 hrs by serial dilution method; assay type: organism-based; conditions: in vivo
[1] = test system: Bursaphelenchus xylophilus; test: Nematicidal activity against Bursaphelenchus xylophilus measured per cotton ball after 4 days by serial dilution method; assay type: functional
How it was run: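 Cotton ball (5 mm), loaded with test compound or solvent and vacuum-dried, set on 4-day Botrytis cinerea mycelia grown on Czapek-Dox agar at 21 °C. 100 µl B. xylophilus suspension (ca. 15,000/ml in distilled water) injected into the ball; dish held at 26 °C for 4 days. Mycelial consumption scored; MED is the lowest active dose by serial dilution, top dose 160 µg/ball. Survival confirmed by methylene blue staining.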

Oryzias latipes = test: Toxicity in Oryzias latipes after 24 hrs by serial dilution method; assay type: organism-based; conditions: in vivo

Row | Compound | LC50 (Artemia salina) | LC100 (Artemia salina) | Activity [1] | LC50 (Oryzias latipes) | LC100 (Oryzias latipes) | MED [1]
1 | COc1cc(=O)oc2ccccc12 | 60 ppm | > 80 ppm | inactive | 75 ppm | 100 ppm | –
2 | O=c1ccc2c(O)cccc2o1 | – | – | inactive | – | – | –
3 | COc1cccc2oc(=O)ccc12 | 30 ppm | 20 ppm | – | 38 ppm | 50 ppm | 20 µg
4 | COc1cc2ccccc2oc1=O | > 80 ppm | > 80 ppm | – | > 100 ppm | > 100 ppm | 80 µg
5 | COc1cc(OC)c2ccc(=O)oc2c1 [CITROPTEN] | – | – | – | – | – | 20 µg
6 | CCCCCCCCCc1cccc(O)c1 | 0.6 ppm | 1.3 ppm | – | 7.5 ppm | 10 ppm | 2.5 µg
7 | CCOc1cccc2oc(=O)ccc12 | > 80 ppm | > 80 ppm | – | 75 ppm | 100 ppm | 10 µg
8 | C=CCOc1cccc2oc(=O)ccc12 | – | – | inactive | – | – | –
9 | COc1ccc2ccc(=O)oc2c1 [HERNIARIN] | – | 80 ppm | – | – | 75 ppm | 40 µg
10 | O=c1ccc2ccccc2o1 [COUMARIN] | > 80 ppm | > 80 ppm | – | 38 ppm | 50 ppm | 80 µg
11 | COc1cccc2ccc(=O)oc12 | > 80 ppm | > 80 ppm | – | 100 ppm | > 100 ppm | 80 µg
12 | O=c1ccc2c(OCc3ccccc3)cccc2o1 | – | – | – | – | – | 80 µg
13 | CCCCCOc1cccc2oc(=O)ccc12 | – | – | – | – | – | 40 µg
14 | CCCCOc1cccc2oc(=O)ccc12 | – | – | – | – | – | 40 µg
15 | CCCCCCCCCCCc1cccc(O)c1 | 1 ppm | 1.3 ppm | – | 3.8 ppm | 5 ppm | 5 µg
16 | CCCCCCCCOc1cccc2oc(=O)ccc12 | – | – | – | – | – | 40 µg
17 | CCCOc1cccc2oc(=O)ccc12 | – | – | – | – | – | 20 µg
18 | O=C(O)/C=C/c1ccccc1O | – | – | inactive | – | – | –
19 | COc1ccc2oc(=O)ccc2c1 | > 80 ppm | > 80 ppm | – | 75 ppm | 100 ppm | 80 µg
20 | C/C1=C\C[C@@H]2C[C@@H](C[C@]3(CC[C@H](C)[C@@H](C)O3)O2)OC(=O)[C@@H]2CC[C@@H](O)[C@H]3OC/C(=C\C=C\[C@H](C)C1)[C@]32O [MILBEMECTIN] | 0.1 ppm | 0.6 ppm | – | 0.06 ppm | 0.25 ppm | 0.6 µg
